{
  "source": "paper PMC9382226",
  "about": "(Inorganic chemistry, 2022)",
  "key": {"[1]": {"type": "binding", "settings": "for k2 (pH 7.4), second-order rate constant for complexation of UO2^2+: TRIS buffer pH 7.4, 25 °C; for k2 (pH 5), second-order rate constant for complexation of UO2^2+: aqueous citrate buffer pH 5, 25 °C"}, "mice": {"tested_on": "mice", "test": "Ex vivo biodistribution of uranium in mice by ICP-MS", "settings": "for stability of the uranium complex in vivo: biodistribution, label is the ligand of the complex; for uranium uptake in bone (tibia) / clearance from blood / uranium in soft organs (lung, liver, kidney, spleen): 4 mg/kg intravenous injection, ICP-MS; for uranium uptake in bone (tibia): 30 min, 2 h and 24 h"}, "[2]": {"type": "binding", "settings": "[UO2^2+]tot = 10^−6 M, [L]tot = 10^−5 M, 25 °C, I = 0.1 M KCl"}, "[3]": {"test": "Ligand protonation constants by potentiometric titration", "type": "physicochemical", "settings": "25 °C, I = 0.1 M KCl"}, "[4]": {"test": "Ligand protonation constants by semi-batch spectrophotometric titration", "type": "physicochemical", "settings": "25 °C, I = 0.1 M KCl", "how_it_was_run": "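Semi-batch spectrophotometric titration of test ligands (those not titrated potentiometrically) at 25 °C, ionic strength 0.1 M with KCl as supporting electrolyte; protonation constants fitted from the titration data; uncertainty given as standard deviation of the last digit.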"}, "[5]": {"test": "Initial pH potentiometric experiments with UO2^2+", "type": "binding", "settings": "lowest electrode-calibrated pH value of 2.4"}, "[6]": {"test": "Kinetic stability challenge with hydroxyapatite", "type": "physicochemical", "settings": "2000 equiv. HAP, 0.1 M TRIS, 37 °C, arsenazo III indicator"}, "[7]": {"test": "Aqueous solubility of the complexes", "type": "physicochemical", "settings": "in words"}},
  "note": "Entries after “also recorded” stand apart in the source; their conditions may differ.",
  "data": [
    {"smiles": "O=C(O)c1cccc(CNC2CCCCC2NCc2cccc(C(=O)O)n2)n1", "note": "(stereo not drawn) [H2CHXdedpa]", "values": [
      {"measurement": "k2 (pH 7.4), second-order rate constant for complexation of UO2^2+", "setting": "[1]", "value": "1190 ± 150", "unit": "M^−1 s^−1"},
      {"measurement": "k2 (pH 5), second-order rate constant for complexation of UO2^2+", "setting": "[1]", "value": "1320 ± 140", "unit": "M^−1 s^−1"},
      {"measurement": "stability of the uranium complex in vivo", "setting": "mice", "value": "stable in vivo"},
      {"measurement": "pUO2 (pH 7.4) = −log[UO2^2+]free", "setting": "[2]", "value": 17.72},
      {"measurement": "pKa1", "setting": "[3]", "value": "9.39(2)"},
      {"measurement": "pKa2", "setting": "[3]", "value": "6.43(6)"},
      {"measurement": "pKa3", "setting": "[3]", "value": "3.15(6)"},
      {"measurement": "pKa4", "setting": "[3]", "value": "2.40(8)"}
    ]},
    {"smiles": "Oc1cccc2ccc(CNC3CCCCC3NCc3ccc4cccc(O)c4n3)nc12", "note": "(stereo not drawn) [H2CHXhox]", "values": [
      {"measurement": "pKa1", "setting": "[4]", "value": "10.95(9)"},
      {"measurement": "pKa2", "setting": "[4]", "value": "10.18(2)"},
      {"measurement": "pKa3", "setting": "[4]", "value": "8.72(7)"},
      {"measurement": "pKa4", "setting": "[4]", "value": "5.37(2)"},
      {"measurement": "k2 (pH 7.4), second-order rate constant for complexation of UO2^2+", "setting": "[1]", "value": "2850 ± 380", "unit": "M^−1 s^−1"},
      {"measurement": "k2 (pH 5), second-order rate constant for complexation of UO2^2+", "setting": "[1]", "value": "140 ± 5", "unit": "M^−1 s^−1"},
      {"measurement": "pUO2 (pH 7.4) = −log[UO2^2+]free", "setting": "[2]", "value": 19.98}
    ]},
    {"smiles": "O=C(O)c1cccc(CNCCNCc2cccc(C(=O)O)n2)n1", "note": "[H2dedpa]", "values": [
      {"measurement": "k2 (pH 7.4), second-order rate constant for complexation of UO2^2+", "setting": "[1]", "value": "450 ± 40", "unit": "M^−1 s^−1"},
      {"measurement": "k2 (pH 5), second-order rate constant for complexation of UO2^2+", "setting": "[1]", "value": "420 ± 28", "unit": "M^−1 s^−1"},
      {"measurement": "stability of the uranium complex in vivo", "setting": "mice", "value": "stable in vivo"},
      {"measurement": "pUO2 (pH 7.4) = −log[UO2^2+]free", "setting": "[2]", "value": 17.46},
      {"measurement": "pKa1", "setting": "[3]", "value": "8.95(3)"},
      {"measurement": "pKa2", "setting": "[3]", "value": "6.32(6)"},
      {"measurement": "pKa3", "setting": "[3]", "value": "3.15(6)"},
      {"measurement": "pKa4", "setting": "[3]", "value": "2.28(7)"},
      {"measurement": "free UO2^2+ present", "setting": "[5]", "value": "< 5", "unit": "%"}
    ]},
    {"smiles": "Oc1cccc2ccc(CNCCNCc3ccc4cccc(O)c4n3)nc12", "note": "[H2hox]", "values": [
      {"measurement": "pKa1", "setting": "[4]", "value": "11.0(1)"},
      {"measurement": "pKa2", "setting": "[4]", "value": "10.10(8)"},
      {"measurement": "pKa3", "setting": "[4]", "value": "8.63(5)"},
      {"measurement": "pKa4", "setting": "[4]", "value": "6.1(3)"},
      {"measurement": "k2 (pH 7.4), second-order rate constant for complexation of UO2^2+", "setting": "[1]", "value": "3420 ± 340", "unit": "M^−1 s^−1"},
      {"measurement": "k2 (pH 5), second-order rate constant for complexation of UO2^2+", "setting": "[1]", "value": "73 ± 5", "unit": "M^−1 s^−1"},
      {"measurement": "stability of the uranium complex in vivo", "setting": "mice", "value": "stable in vivo"},
      {"measurement": "pUO2 (pH 7.4) = −log[UO2^2+]free", "setting": "[2]", "value": 19.80}
    ]},
    {"smiles": "O.O.O.O.O.O.O=[N+]([O-])O.O=[N+]([O-])O.[O]=[U]=[O]", "note": "[UO2(NO3)2·6H2O]", "values": [
      {"measurement": "original uranium remaining in solution with HAP", "setting": "[6]; after 12 h", "value": 10, "unit": "%"},
      {"measurement": "uranium remaining in solution with HAP", "setting": "[6]; by 120 h", "value": "undetectable"}
    ]},
    {"smiles": "O=C([O-])c1cccc(CNC2CCCCC2NCc2cccc(C(=O)[O-])n2)n1.[O]=[U+2]=[O]", "note": "(stereo not drawn) [[UO2(CHXdedpa)]]", "values": [
      {"measurement": "uranium uptake in bone (tibia)", "setting": "mice", "value": "minimal uptake in the bone"},
      {"measurement": "clearance from blood", "setting": "mice", "value": "rapidly cleared from the blood"},
      {"measurement": "uranium in soft organs (lung, liver, kidney, spleen)", "setting": "mice", "value": "low but detectable values of uranium were found in the lung, liver and kidney"}
    ]},
    {"smiles": "[O-]c1cccc2ccc(CNC3CCCCC3NCc3ccc4cccc([O-])c4n3)nc12.[O]=[U+2]=[O]", "note": "(stereo not drawn) [[UO2(CHXhox)]]", "values": [
      {"measurement": "aqueous solubility", "setting": "[7]", "value": "low solubility in water; also recorded: poor aqueous solubility"},
      {"measurement": "lethality upon injection", "setting": "mice; intravenous injection", "value": "precipitation in the circulatory system upon injection causing lethality"}
    ]},
    {"smiles": "O=C([O-])c1cccc(CNCCNCc2cccc(C(=O)[O-])n2)n1.[O]=[U+2]=[O]", "note": "[[UO2(dedpa)]]", "values": [
      {"measurement": "uranium uptake in bone (tibia)", "setting": "mice", "value": "minimal uptake in the bone"},
      {"measurement": "clearance from blood", "setting": "mice", "value": "rapidly cleared from the blood"},
      {"measurement": "uranium in soft organs (lung, liver, kidney, spleen)", "setting": "mice", "value": "low but detectable values of uranium were found in the lung, liver and kidney"}
    ]},
    {"smiles": "[O-]c1cccc2ccc(CNCCNCc3ccc4cccc([O-])c4n3)nc12.[O]=[U+2]=[O]", "note": "[[UO2(hox)]]", "values": [
      {"measurement": "uranium uptake in bone (tibia)", "setting": "mice", "value": "minimal uptake in the bone"},
      {"measurement": "clearance from blood", "setting": "mice", "value": "rapidly cleared from the blood"},
      {"measurement": "uranium in soft organs (lung, liver, kidney, spleen)", "setting": "mice", "value": "significant accumulation of uranium in the lungs"}
    ]}
  ]
}
